One block for each molecule: values may come before it.
How the values were obtained:
[1] = molecular target: KIX domain from mouse CBP 586-672 (mouse) (UniProt P45481); assay: fluorescence polarisation
[2] = molecular target: KIX domain of CBP/p300 (mouse CBP 586–672) (Mus musculus, UniProt P45481); format: binding; conditions: for decrease in affinity for the KIX domain relative to native E2A AD2–1: mutant peptide versus wild-type E2A AD2–1, fluorescence anisotropy titration
How it was run: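 Mouse CBP KIX (586–672), E. coli BL21(DE3)-expressed, purified, with final size exclusion in 20 mM MES pH 6.0, 1 mM β-mercaptoethanol (same buffer for titration). KIX spiked with 100 nM FITC-peptide titrated into that peptide. Ex 492/em 523 nm; three readings per injection averaged. Kd from quadratic one-site fit plus linear non-specific term. Mutant-peptide series run in triplicate; mean ± standard error.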

[3] = molecular target: KIX^ΔPCETsite (Phe612Ala/Asp622Ala/Arg624Ala/Lys667Glu quadruple KIX mutant) (Mus musculus, UniProt P45481, D622A/F612A/K667E/R624A); format: binding; conditions: 250 μM versus 17 μM
[4] = molecular target: KIX domain from mouse CBP 586-672 (mouse, UniProt P45481 586-672); assay: NMR titration
Sequence of KIX domain from mouse CBP 586-672 (P45481 586-672): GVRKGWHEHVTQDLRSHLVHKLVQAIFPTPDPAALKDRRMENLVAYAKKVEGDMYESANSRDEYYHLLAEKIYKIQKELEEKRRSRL

Sequence of KIX domain of CBP/p300 (mouse CBP 586–672) (P45481 586-672): as above
Sequence of KIX domain from mouse CBP 586-672 (mouse) (P45481 586-672): as above
Sequence of KIX^ΔPCETsite (Phe612Ala/Asp622Ala/Arg624Ala/Lys667Glu quadruple KIX mutant) (P45481 586-672 F612A/D622A/R624A/K667E): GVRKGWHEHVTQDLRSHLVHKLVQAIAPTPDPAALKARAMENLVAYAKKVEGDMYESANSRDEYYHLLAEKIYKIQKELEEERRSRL

Molecule: E2A AD2-1 His402Ala FITC-labelled synthetic mutant peptide (from UniProt P15923 394-407)
Kd [1]: 13.5 µM

Molecule: Ac-EDHLDEAIHVLRSHY-NH2 [E2A AD2–1 (C-terminal tyrosine)]
Kd [2]: 21 ± 5 µM

Molecule: E2A AD2-1 Leu404Ala FITC-labelled synthetic mutant peptide (from UniProt P15923 394-407)
Kd [1]: 86 µM

Molecule: Ac-EDHLDEAIHVLRSHAVGTAGDMHTLLP-NH2 [E2A AD2–1/2]
Kd [2]: 21 ± 3 µM

Molecule: E2A AD2-1 Ala400Leu FITC-labelled synthetic mutant peptide (from UniProt P15923 394-407)
Kd [1]: 7.2 µM

Molecule: E2A AD2-1 Leu397Ala FITC-labelled synthetic mutant peptide (from UniProt P15923 394-407)
Kd [1]: 102 µM

Molecule: E2A AD2-1 Ile401Ala FITC-labelled synthetic mutant peptide (from UniProt P15923 394-407)
Kd [1]: 106 µM

The next lines start with the values.

decrease in affinity for the KIX domain relative to native E2A AD2–1 [2]: approximately 5 fold
Molecule: Ac-EDHLDEAIHVARSH-NH2 (N-terminus and C-terminus assumed) [E2A AD2–1 Leu404Ala]

decrease in affinity for the KIX domain relative to native E2A AD2–1 [2]: 6 fold
Molecule: Ac-EDHADEAIHVLRSH-NH2 (N-terminus and C-terminus assumed) [E2A AD2–1 Leu397Ala]

decrease in affinity of KIX^ΔPCETsite mutant relative to native KIX [3]: 15 fold
Molecule: Ac-EDHLDEAIHVLRSH-NH2 [E2A AD2–1]

binding result [4]: binds
B1: Unfused recombinant E2A AD2-1/2 (E2A residues 394-420) (peptide)
chain: EDHLDEAIHVLRSHAVGTAGDMHTLLP
